The values that follow come from ChEMBL document CHEMBL1795305, “Sorafenib derivatives induce apoptosis through inhibition of STAT3 independent of Raf” (Eur J Med Chem, 2011).

pIC50: −log10 of the molar value. The source made the active and inactive calls. No cut-off for these calls is given here. Bounds are passed on as bounds.

Experiment [1] in a line: Cytotoxicity against human PLC/PRF/5 cells assessed as growth inhibition. It counts as functional, cell-based.
The target in experiment [2] is RAF proto-oncogene serine/threonine-protein kinase (Homo sapiens) (UniProt P04049). Conditions: 5 uM.
The target in experiment [3] is Signal transducer and activator of transcription 3 (Homo sapiens) (UniProt P40763). Nature of the experiment: Inhibition of STAT3-mediated survivin expression in human PLC/PRF/5 cells at 5 to 10 uM after 24 hrs by Western blot analysis. Format: cell-based. Put shortly: (§1)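 PLC5 cells in FBS-containing medium treated 24 h at 5 and 10 µM; whole-cell lysates immunoblotted for phospho-STAT3, total STAT3, cyclin D1 and survivin.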
Signal transducer and activator of transcription 3 (Homo sapiens), sequence (P40763 whole entry): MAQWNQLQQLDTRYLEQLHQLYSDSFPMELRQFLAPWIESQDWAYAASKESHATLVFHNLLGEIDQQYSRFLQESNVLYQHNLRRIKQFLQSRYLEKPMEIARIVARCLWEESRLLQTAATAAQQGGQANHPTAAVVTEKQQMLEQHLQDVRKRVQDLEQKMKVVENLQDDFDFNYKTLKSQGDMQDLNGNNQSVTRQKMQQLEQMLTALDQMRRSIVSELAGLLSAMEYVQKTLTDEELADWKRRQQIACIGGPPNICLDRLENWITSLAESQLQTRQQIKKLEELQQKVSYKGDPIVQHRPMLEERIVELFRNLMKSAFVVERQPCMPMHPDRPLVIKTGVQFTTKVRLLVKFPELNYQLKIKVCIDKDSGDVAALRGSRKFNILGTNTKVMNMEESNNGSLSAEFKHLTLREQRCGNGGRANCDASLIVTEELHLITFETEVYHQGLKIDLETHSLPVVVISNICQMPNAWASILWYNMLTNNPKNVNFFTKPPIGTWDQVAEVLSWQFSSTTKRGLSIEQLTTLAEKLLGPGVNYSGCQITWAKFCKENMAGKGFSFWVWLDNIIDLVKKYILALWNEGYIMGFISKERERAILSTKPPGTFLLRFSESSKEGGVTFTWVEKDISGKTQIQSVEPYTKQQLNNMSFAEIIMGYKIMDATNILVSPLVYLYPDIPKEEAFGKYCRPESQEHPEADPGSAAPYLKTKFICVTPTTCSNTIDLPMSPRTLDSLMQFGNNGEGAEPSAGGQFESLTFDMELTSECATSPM
In general terms: A western blot detects proteins with antibodies after separation by electrophoresis.

The target is the same in experiment [4]. Kind of experiment: Inhibition of STAT3-mediated cyclin D1 protein expression in human PLC/PRF/5 cells at 5 to 10 uM after 24 hrs by Western blot analysis. It counts as cell-based. The procedure, abridged:
as §1

For experiment [5] the target is unchanged. Nature of the experiment: Inhibition of IL6-induced STAT3 phosphorylation in human PLC/PRF/5 cells at 10 uM after 24 hrs by ELISA. Format: cell-based. The procedure, abridged: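 PLC5 cells pre-treated with IL-6 1 ng/mL, then exposed to compound at 10 µM for 24 h; lysates incubated on antibody-coated plate capturing phospho- and non-phospho-STAT3; phospho-STAT3 detected by absorbance at 450 nm; mean ± SD, N = 3.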

Experiment [6] relates to PLC-PRF-5. Nature of the experiment: Induction of apoptosis in human PLC/PRF/5 cells assessed as DNA fragmentation at 5 to 10 uM by ELISA. It counts as functional, cell-based. The procedure, abridged:
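PLC5 cells treated 24 h at 5 and 10 µM in culture; cell death quantified as DNA fragmentation by ELISA kit following manufacturer's standard protocol.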
A general note: In an ELISA, binding on a coated surface is turned into a signal by an enzyme label.

The target of experiment [7] is RAF proto-oncogene serine/threonine-protein kinase (Homo sapiens) (UniProt P04049). Nature of the experiment: Inhibition of raf kinase in human PLC/PRF/5 cell lysate at 10 uM after 24 hrs.
The subject of experiment [8] is PLC-PRF-5. Nature of the experiment: Induction of apoptosis in human PLC/PRF/5 at 5 to 10 uM by flow cytometry. Format: functional. The procedure, abridged: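 PLC5 cells treated 24 h at 5 and 10 µM; trypsinized, washed in PBS, stained with propidium iodide 30 min at 37 °C in the dark; apoptotic fraction read as sub-G1 population by flow cytometry; triplicate experiments.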
Background: Flow cytometry measures light scatter and fluorescence of single cells or particles in a stream.

Take `CNC(=O)c1cc(Oc2ccc(NS(=O)(=O)c3ccc(C(C)(C)C)cc3)cc2)ccn1`: the pIC50 (as a rule, the negative decadic logarithm of the IC50, by convention in mol/L) in experiment [1] (Homo sapiens, PLC-PRF-5) was less than 4.40.
On the same count and under the same terms, under `CNC(=O)c1cc(Oc2ccc(NS(=O)(=O)c3ccccc3)cc2)ccn1` stands less than 4.40; under `CNC(=O)c1cc(Oc2ccc(NC(=O)c3ccc(C(F)(F)F)cc3)cc2)ccn1`, less than 4.40; under `O=[N+]([O-])c1cc(C(F)(F)F)ccc1S(=O)(=O)Nc1ccc(Oc2ccnc3c([N+](=O)[O-])cccc23)cc1`, less than 4.40.
For the compound SC-1 [listing 1 of 2 here], in experiment [1] (plc-prf-5), the pIC50 was 5.12.
In the case of `Cc1cc(Oc2ccnc3c(N)cccc23)ccc1NC(=O)c1cc(C(F)(F)F)cc(C(F)(F)F)c1`, the pIC50 in experiment [1] (Homo sapiens, PLC-PRF-5) was 4.60.
The same measure, in the same setting: to `CNC(=O)c1cc(Oc2ccc(NC(=O)c3cc(C(F)(F)F)ccc3F)cc2)ccn1` belongs less than 4.40; to `O=C(Nc1ccc(Oc2ccnc3ccccc23)cc1)c1cc(C(F)(F)F)ccc1F`, 4.68.
On to `CNC(=O)c1cc(Oc2ccc(NS(=O)(=O)c3ccc(C(F)(F)F)cc3Br)cc2)ccn1`, for which the negative-log IC50 (pIC50) in experiment [1] (Homo sapiens, PLC-PRF-5) was less than 4.40.
As to `CNC(=O)c1cc(Oc2ccc(NS(=O)(=O)c3ccc4ccccc4c3)cc2)ccn1`, the negative-log IC50 (pIC50) in experiment [1] (Homo sapiens, PLC-PRF-5) is less than 4.40.
With `CNC(=O)c1cc(Oc2ccc(NC(=O)Nc3ccc(Cl)c(C(F)(F)F)c3)cc2)ccn1` [SORAFENIB], the inhibition – broadly, how much of the control response was suppressed – in experiment [2] came out at 50%. Moreover, the negative logarithm of the IC50 (pIC50) in experiment [1] (Homo sapiens, PLC-PRF-5) was 5.08.
Regarding `O=[N+]([O-])c1cccc2c(Oc3ccc(NS(=O)(=O)c4ccc(C(F)(F)F)cc4Br)cc3)ccnc12`, the negative-log IC50 (pIC50) in experiment [1] (Homo sapiens, PLC-PRF-5) is less than 4.40.
As for `O=C(Nc1ccc(Oc2ccnc3ccccc23)cc1)c1cc(C(F)(F)F)cc(C(F)(F)F)c1`, the negative-log IC50 (pIC50) in experiment [1] (Homo sapiens, PLC-PRF-5) was 4.80.
For `Nc1cccc2c(Oc3cccc(NC(=O)c4cc(C(F)(F)F)cc(C(F)(F)F)c4)c3)ccnc12`, the negative logarithm of the IC50 (pIC50) in experiment [1] (Homo sapiens, PLC-PRF-5) was 4.72.
Same read-out and setting: under `O=C(Nc1ccc(Oc2ccnc3c([N+](=O)[O-])cccc23)cc1)c1cc(C(F)(F)F)ccc1F` stands less than 4.40; under `CC(=O)Nc1cccc2c(Oc3ccc(NC(=O)c4cc(C(F)(F)F)cc(C(F)(F)F)c4)c(C)c3)ccnc12`, less than 4.40.
Same read-out and setting: under `O=C(Nc1cccc(Oc2ccnc3c([N+](=O)[O-])cccc23)c1)c1cc(C(F)(F)F)cc(C(F)(F)F)c1` stands less than 4.40.
`O=[N+]([O-])c1cc(C(F)(F)F)ccc1S(=O)(=O)Nc1ccc(Oc2ccnc3ccccc23)cc1`: the inhibition result in experiment [3] and in experiment [4] was “inactive” throughout. Besides, in experiment [1] (Homo sapiens, PLC-PRF-5), the pIC50 is less than 4.40.
For the compound `CNC(=O)c1cc(Oc2ccc(NC(=O)c3cc(C(F)(F)F)cc(C(F)(F)F)c3)cc2)ccn1`, the negative-log IC50 (pIC50) in experiment [1] (Homo sapiens, PLC-PRF-5) was less than 4.40.
With SC-1 [listing 2 of 2 here], the inhibition result in experiment [5], in experiment [3] and in experiment [4] was “Active” in each case. Also, the result in experiment [6] and in experiment [8] was Active. For the same compound, the inhibition entry in experiment [7] is “inactive”.
As to `Cc1cc(Oc2ccnc3c([N+](=O)[O-])cccc23)ccc1NC(=O)c1cc(C(F)(F)F)cc(C(F)(F)F)c1`, the pIC50 in experiment [1] (Homo sapiens, PLC-PRF-5) is less than 4.40.
With `CNC(=O)c1cc(Oc2ccc(NS(=O)(=O)c3ccc(F)cc3)cc2)ccn1`, the pIC50 in experiment [1] (Homo sapiens, PLC-PRF-5) is less than 4.40.
Regarding `O=S(=O)(Nc1ccc(Oc2ccnc3ccccc23)cc1)c1ccc(C(F)(F)F)cc1Br`, the pIC50 in experiment [1] (Homo sapiens, PLC-PRF-5) was less than 4.40.
Regarding `CNC(=O)c1cc(Oc2ccc(NS(=O)(=O)c3ccccc3[N+](=O)[O-])cc2)ccn1`, the negative-log IC50 (pIC50) in experiment [1] (Homo sapiens, PLC-PRF-5) was less than 4.40.
Turning to `CC(=O)Nc1cccc2c(Oc3cccc(NC(=O)c4cc(C(F)(F)F)cc(C(F)(F)F)c4)c3)ccnc12`, the pIC50 in experiment [1] (Homo sapiens, PLC-PRF-5) was 4.97.
Consider `CNC(=O)c1cc(Oc2ccc(NS(=O)(=O)c3ccc([N+](=O)[O-])cc3)cc2)ccn1`, for which the pIC50 in experiment [1] (Homo sapiens, PLC-PRF-5) is less than 4.40.
For `O=C(Nc1ccc(Oc2ccnc3c([N+](=O)[O-])cccc23)cc1)c1cc(C(F)(F)F)cc(C(F)(F)F)c1`, the pIC50 in experiment [1] (Homo sapiens, PLC-PRF-5) was less than 4.40.
